Bioassay records (PubChem)
A selection: hits, their analogues and other compounds. The true share with any hit is near 1.2%.
PfG6PD inh = PfG6PD enzyme inhibitors, primary screen, biochemical, fluorescence intensity, uHTS | inhibition, % at 20 µM | glucose-6-phosphate dehydrogenase-6-phosphogluconolactonase (Plasmodium falciparum 3D7) | PfGluPho enzyme, NADPH resazurin-diaphorase fluorescence | hit rate 0.78% among 350,000;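 active = inhibition reaching at least a set limit at 20 µM in the primary screen, cut at about 59% in these data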;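 note: 0% = DMSO wells with substrate and 100% = DMSO wells lacking glucose-6-phosphate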
Diaph inh CS = diaphorase inhibitors and chemical oxidizers, primary screen, counter-screen for diaphorase-coupled primary assays, biochemical, uHTS, resorufin fluorescence. hit rate 0.69% among 190,000. AID 1217, 2008. inhibition, % at 20 µM. diaphorase resazurin-to-resorufin fluorescence, NADH, 16 min; bacterial (C. kluyveri) enzyme, not human;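 active = primary screen inhibition at 20 µM above a set limit, cut at about 50% in these data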;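 note: plate controls were DMSO with full reaction for no effect and wells lacking NADH for full effect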
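Detection: fluorescence of resorufin formed from resazurin, Ex 544/Em 590 nm; test system: Clostridium kluyveri diaphorase enzyme; amount: 0.14 U/mL diaphorase, enzyme working solution; times: 16-min room-temperature incubation before reading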
HKDC1 inh = HKDC1 hexokinase inhibitors, primary screen, biochemical, fluorescence, uHTS; Q2TB90; recombinant HKDC1, G6PDH/diaphorase resazurin coupled fluorescence; inhibition, % at 20 µM; hit rate 0.16% among 340,000; AID 493160, 2011;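 active = inhibition above about 35% when tested at 20 µM, limit read from the data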;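 note: plate controls were DMSO wells with enzyme for no effect and DMSO wells lacking enzyme for full effect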
Target sequence (Q2TB90 whole entry, looked up): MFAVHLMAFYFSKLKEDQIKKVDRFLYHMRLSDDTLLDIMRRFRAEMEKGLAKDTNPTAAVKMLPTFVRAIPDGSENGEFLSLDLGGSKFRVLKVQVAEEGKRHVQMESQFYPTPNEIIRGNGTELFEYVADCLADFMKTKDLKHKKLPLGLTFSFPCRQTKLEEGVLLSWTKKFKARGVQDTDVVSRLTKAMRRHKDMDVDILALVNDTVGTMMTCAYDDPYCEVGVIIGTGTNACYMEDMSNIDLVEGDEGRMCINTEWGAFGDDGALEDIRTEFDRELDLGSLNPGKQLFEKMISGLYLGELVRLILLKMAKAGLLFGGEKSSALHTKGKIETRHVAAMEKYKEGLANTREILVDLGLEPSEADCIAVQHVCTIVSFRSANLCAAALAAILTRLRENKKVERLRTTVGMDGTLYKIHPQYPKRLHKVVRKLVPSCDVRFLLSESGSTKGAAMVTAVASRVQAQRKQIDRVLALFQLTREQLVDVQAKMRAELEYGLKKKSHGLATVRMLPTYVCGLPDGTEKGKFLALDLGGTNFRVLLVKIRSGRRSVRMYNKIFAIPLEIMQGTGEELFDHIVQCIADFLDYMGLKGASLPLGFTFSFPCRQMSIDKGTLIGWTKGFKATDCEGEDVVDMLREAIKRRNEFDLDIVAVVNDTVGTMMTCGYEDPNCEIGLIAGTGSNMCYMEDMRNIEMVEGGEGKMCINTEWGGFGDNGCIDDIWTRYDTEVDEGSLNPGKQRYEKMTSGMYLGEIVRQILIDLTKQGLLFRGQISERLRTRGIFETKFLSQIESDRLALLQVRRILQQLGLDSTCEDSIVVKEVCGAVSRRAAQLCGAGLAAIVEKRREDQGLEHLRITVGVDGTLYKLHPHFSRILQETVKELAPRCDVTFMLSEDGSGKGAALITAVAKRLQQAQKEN
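Test system: Recombinant HKDC1 (HK5) hexokinase enzyme, produced in-house | Input: HKDC1 at 5 µg/mL | Buffer or medium: Tris pH 8.0 buffer with MgCl2, Tween-20, BSA, BME | Schedule: 90 min reaction incubation at room temperature, dark | Technique: Resazurin-to-resorufin fluorescence via G6PDH and diaphorase coupling, 525/613 nm | Controls: DMSO wells with and without enzyme mix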
Diaph act CS = compounds boosting diaphorase resazurin reduction – biochemical, uHTS, resorufin fluorescence, counter-screen for diaphorase-coupled primary assays, primary screen | Diaphorase/resazurin coupled assay, 16 min; stronger effect = higher value; 1 = vehicle wells, 0 = NADH-free wells | activation factor at 20 µM | hit rate 0.005% among 190,000;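 active = diaphorase activity raised at least twofold by the compound at 20 µM; inactive = activation factor below 2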
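test system = bacterial diaphorase enzyme (C. kluyveri) | quantity = enzyme 0.07 U/mL final | reagent = NADH substrate 0.114 mM plus resazurin dye 0.1 mM, final | incubation = 16 min enzyme reaction, ambient temperature | buffer or medium = HEPES pH 7.4 buffer with MgCl2 and Tween 20 | signal = fluorescence of resorufin, 544 nm excitation, 590 nm emission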
G6PDH counter = L. mesenteroides G6PDH inhibitors, counter-screen for G6PDH-coupled screening assays, biochemical, Leuconostoc mesenteroides enzyme; glucose-6-phosphate dehydrogenase [Leuconostoc mesenteroides]; Purified L. mesenteroides G6PDH, diaphorase/resazurin coupled fluorescence, 45 min; inhibition, % at 5 µM; hit rate 0.12% among 200,000; AID 1020, 2008; in the data active = inhibition above about 50%
Starred values were filed as active, the others as inactive; nt = no result shown.

SMILES	PfG6PD inh	Diaph inh CS	HKDC1 inh	Diaph act CS	G6PDH counter
C(=Cc1c[nH]c2ccccc12)c1ccc2ccccc2n1	46	nt	4	nt	nt
Cc1ccccc1NC(=O)CN1C(=O)S/C(=C\c2cccn2-c2cccc(C(=O)O)c2)C1=O	-18	9	-3	0.9	4
C=CCN1C=C2C(=O)C(C)(OC(=O)c3cccs3)C(=O)C=C2C=C1CCCC(=O)OC (stereo unspecified)	37	nt	21	nt	nt
Cc1ccc(-c2nn3cnnc3c3ccccc23)cc1	12	1	-2	1	9
COc1cc(C(=O)N2CCN(Cc3ccc4c(c3)OCO4)CC2)cc(OC)c1OC	-9	nt	-2	nt	nt
C=CCOc1c(Cl)cc(CNc2ccc(C)c(Cl)c2)cc1OC	nt	17	nt	0.8	3
Oc1ccc(/C=N/N=C/c2ccc(O)c(O)c2)cc1O	17	nt	2	nt	nt
COc1ccc(NC(=S)Nc2cccc3cnccc23)cc1	27	56*	1	0.4	30
CC(=O)c1c(N)[nH]c(-c2ccccc2)nc1=S	11	50*	4	0.5	-4
O=[N+]([O-])c1ccc(N2CCN(C(=S)c3cccc([N+](=O)[O-])c3)CC2)cc1	68*	nt	-16	nt	nt
CCNc1ccc(Br)cc(C(=O)/C=C/c2ccc3c(c2)OCO3)c1=O	33	59*	21	0.4	38
CC(=O)NC(c1ccc(C)cc1)c1cc([N+](=O)[O-])c2cccnc2c1O (stereo unspecified)	27	60*	20	0.4	61*
COc1cc([N+](=O)[O-])c2ncsc2c1	-2	-5	12	1.1	1
COc1ccc(-n2c(C)cc(/C=C3\C(=N)N4N=C(CC(=O)N5CCOCC5)SC4=NC3=O)c2C)cc1	-29	nt	5	nt	nt
O=c1nc2c(O)cccn2c2c1c(=O)[nH]c1ccccc12	44	75*	17	0.3	-8
C=C(C)Cn1c(C)cc(C)c(S(=O)(=O)c2ccc(C)cc2)c1=O	16	17	1	0.8	7
O=C1C(Cl)=C(NCCN2CCCCC2)C(=O)c2ccccc21	-59	9	2	0.9	51*
CCCCCCCCCCCCCCCC[n+]1cccc(C(=O)N(CC)CC)c1	4	-95	0	2*	-6
CCOc1ccc(NC(=S)Nc2cccc3cnccc23)cc1	32	55*	3	0.4	-2
CCOC(=O)N1CCN(c2cc(NCCC(=O)O)c3c4c(onc24)-c2ccccc2C3=O)CC1	38	57*	37*	0.4	-6
CC(C)C(=O)NNC(=O)CSc1nnnn1C(C)C	-15	-3	14	1	6
CCOc1ccc(N2CSC3=C(C#N)C(c4ccco4)CC(=O)N3C2)cc1 (stereo unspecified)	4	42	-1	0.6	23
OCc1ccnc2c(O)cccc12	-1	48	2	0.5	59*
NNC(=O)c1cc(O)c(O)c(O)c1	58	65*	14	0.4	9
Cn1cccc1/C=N\NC(=O)Cc1ccc(Br)c2ccccc12	-9	10	-8	0.9	4
SMILES	PfG6PD inh	Diaph inh CS	HKDC1 inh	Diaph act CS	G6PDH counter
O=C(N/N=C/c1cccc(OC2CSC2)c1)c1ccccc1O	-21	0	-5	1	4
Cc1ccc(S(=O)(=O)/N=C2\C=C(NS(=O)(=O)c3ccccc3)C(=O)c3ccccc32)cc1	14	nt	29	nt	nt
Cc1ccc2c(c1)N/C(=C(\C=C(/Cl)[N+](=O)[O-])[N+](=O)[O-])N2	nt	75*	nt	0.3	26
Cc1ccc(NC2=CC(=O)C(=O)c3ccccc32)cc1	15	20	27	0.8	46
O=C(O)c1cc(-c2ccco2)nc2ccc(Br)cc12	18	65*	30	0.3	-4
CC1(c2nnc(-c3ccncc3)o2)CC(c2ccccc2)=NO1 (stereo unspecified)	-2	nt	0	nt	nt
Cc1cccc(NC(=O)CCCn2c(=S)[nH]c3ccccc3c2=O)c1	9	4	-3	1	1
O=C(O)c1ccc(N=C2c3ccccc3-c3ccccc32)cc1	21	nt	0	nt	nt
COc1cc(CNc2ccc(O)cc2)cc(Br)c1OCc1ccccc1	57	44	2	0.6	11
CC(C)N(C(=O)Nc1ccc2nsnc2c1)C(C)C	55	60*	18	0.4	52*
N=C1/C(=C\c2ccc(-c3cccc(Cl)c3)o2)C(=O)N=C2SC=C(c3ccccc3)N12	-5	2	-9	1	-13
Cc1cc2cc(CCNC(=O)c3ccc(C)c([N+](=O)[O-])c3)c(=O)[nH]c2cc1C	-20	72*	29	0.3	19
CC(=O)OCCNc1cc(SCc2ccco2)c2nonc2c1[N+](=O)[O-]	29	77*	6	0.2	12
CCOC(=O)c1c(C)[nH]c2cc(Br)c(O)cc12	18	28	6	0.7	4
Cc1cccc(N2CCc3c2nc2ccc(Br)cc2c3N)c1	37	78*	8	0.2	7
O=c1c2ccccc2ncn1-c1ccc(Cl)cc1Cl	0	nt	1	nt	nt
Cn1ccc(CC(=O)N2CCC(N3CCC(C(=O)N4CCCC4)CC3)CC2)c1	-16	nt	10	nt	nt
C=C1N(C)c2cc([N+](=O)[O-])c(N)cc2C1(C)C	33	75*	7	0.3	44
O=C(NCc1ccccc1Cl)C1CCN(c2cnccn2)CC1	-8	6	-9	0.9	3
O=C(c1ccco1)N1CCN(CCCCN2C(=O)c3ccccc3C2=O)CC1	-1	-6	-1	1.1	4
Nc1ccc2c3c(cccc13)CC2	27	56*	12	0.4	40
O=C(CCC(=O)OCC(=O)c1cccc([N+](=O)[O-])c1)Nc1cccc(Cl)c1Cl	24	8	-2	0.9	4
Cc1ccc(S(=O)(=O)N2CCC(C(=O)NNC(=O)c3cccnc3)CC2)cc1	-15	-3	3	1	10
Cc1ccc2nc(N3C(=O)C(O)=C(C(=O)c4ccc(C)o4)C3c3ccco3)sc2c1 (stereo unspecified)	-1	nt	13	nt	nt
